Measured values of several laboratories.
murD: UDP-N-acetylmuramoylalanine--D-glutamate ligase (murD, Escherichia coli K-12, UniProt P14900)
BRD4 BD1: Bromodomain-containing protein 4, BD1 (BRD4, Homo sapiens, UniProt O60885)
HDAC8: Histone deacetylase 8 (HDAC8, Homo sapiens, UniProt Q9BY41)
BAZ1B: Tyrosine-protein kinase BAZ1B (BAZ1B, Homo sapiens, UniProt Q9UIG0)

O=C(Nc1ccc(C=NNS(=O)(=O)c2ccc3ccccc3c2)cc1)c1cc([N+](=O)[O-])cc([N+](=O)[O-])c1 — remaining activity (murD; enzyme activity; inhibitor; absorbance; 100 µM): 78%
CC(C)[C@@H]1NC(=O)[C@@H]2CCCN2C(=O)[C@H](Cc2ccccc2)NC(=O)CSC[C@@H](C(=O)N[C@@H](Cc2ccc(O)cc2)C(N)=O)NC(=O)[C@H](Cc2c[nH]c3ccccc23)NC(=O)[C@H](CCCCN)NC(=O)[C@H](Cc2ccccc2)N(C)C(=O)[C@H](Cc2ccccc2)NC1=O — ΔTm (BRD4 BD1; thermal stability; DSF; 200 µM): -0.27 °C
C[S+]([O-])c1ccc(-c2nc(-c3ccncc3)c(-c3ccc(F)cc3)[nH]2)cc1 (centres unmarked) — ΔTm (Bromodomain-containing protein 4, BD2 (BRD4, Homo sapiens, UniProt O60885); thermal stability; DSF; 10 µM): 1.67 °C
O=C(Cc1ccc2c(c1)OCO2)Oc1ccccc1C=NNS(=O)(=O)c1ccc2ccccc2c1 — remaining activity (murD; enzyme activity; inhibitor; absorbance; 100 µM): 49%
NS(=O)(=O)c1ccc(Nc2nc(-c3ccc(F)cc3)c3ccccc3n2)cc1 — remaining binding (BRD4 BD1; binding; competition with immobilised ligand; 1 µM): 5%
O=c1c(O)c(-c2ccc(O)cc2)oc2cc(O)cc(O)c12 — inhibition (HDAC8; enzyme activity; inhibitor; 10 µM): 66.3%
N#Cc1ccc(COc2ccccc2C=NNS(=O)(=O)Cc2ccccc2F)cc1 — remaining activity (murD; enzyme activity; inhibitor; absorbance; 100 µM): 39%
Oc1ccc(-c2nc(-c3ccncc3)c(-c3ccc(F)cc3)[nH]2)cc1 — ΔTm (Histone acetyltransferase KAT2B (KAT2B, Homo sapiens, UniProt Q92831); thermal stability; DSF; 10 µM): -0.19 °C
CN(C)CCN1CCN(c2nc(NCc3cccc(Cl)c3)c3cc(-c4ccc(=O)n(C)c4)ccc3n2)CC1 — ΔTm (BRD4 BD1; thermal stability; DSF; 250 µM): 15 °C
CC[C@H](CC[C@@H](C)[C@H]1CC[C@H]2[C@@H]3CC=C4C[C@@H](O[C@@H]5O[C@H](CO)[C@@H](O)[C@H](O)[C@H]5O)CC[C@]4(C)[C@H]3CC[C@]12C)C(C)C — inhibition (HDAC8; enzyme activity; inhibitor; 10 µM): -8.57%
O=[N+]([O-])c1ccccc1S(=O)(=O)Oc1ccccc1C=NNS(=O)(=O)c1ccc2ccccc2c1 — remaining activity (murD; enzyme activity; inhibitor; absorbance; 50 µM): 71%
Cc1cc2c(cc1N1C(=O)c3cccc4c(Cl)ccc(c34)C1=O)n(C)c(=O)n2C — ΔTm (BAZ1B; thermal stability; DSF; 10 µM): -1 °C
Cc1ccc(C(=O)Nc2ccc(CN3CCN(C)CC3)c(C(F)(F)F)c2)cc1C#Cc1cnc2cccnn12 — remaining activity (Mitogen-activated protein kinase kinase kinase 4 (MAP3K4, Homo sapiens, UniProt Q9Y6R4); enzyme activity; inhibitor; 23.5 nM): 95%
CCCOc1ccc(OC)c(F)c1C(=O)c1ccc(C(=O)N[C@@H]2CNC[C@H]2NC(=O)c2ccc3[nH]ncc3c2)cc1 — remaining activity (cGMP-dependent protein kinase 1 (PRKG1, Homo sapiens, UniProt Q13976); enzyme activity; inhibitor; 10 µM): -6%
O=C(Nc1ccc(C=NNS(=O)(=O)c2ccc3ccccc3c2)cc1)c1ccc([N+](=O)[O-])cc1 — remaining activity (murD; enzyme activity; inhibitor; absorbance; 50 µM): 81%
Cc1cnc(Nc2ccc(OCCN3CCCC3)cc2)nc1Nc1cccc(S(=O)(=O)NC(C)(C)C)c1 — ΔTm (BAZ1B; thermal stability; DSF; 10 µM): -0.02 °C
Nc1ncnc2occ(-c3ccc(NC(=O)Nc4cc(C(F)(F)F)ccc4F)cc3)c12 — remaining signal (Cyclin-dependent kinase 11B (CDK11B, Homo sapiens, UniProt P21127); cell-free assay; 20 µM): 0.4%
